Reference: ChEMBL document CHEMBL1135243, “Evaluation of morphogenic regulatory activity of farnesoic acid and its derivatives against Candida albicans dimorphism” (Bioorg Med Chem Lett, 2002)
Values after ≈ are worked out from the molar mass of the structure shown.

What was measured:
[1] = test system: Candida albicans; assay: In vitro inhibition of yeast-to-hypha transition in candida albicans; type: functional, organism-based
[2] = test system: Candida albicans; assay: In vitro inhibition of yeast cell growth of candida albicans; type: functional, organism-based
[3] = test system: Candida albicans; assay: In vitro inhibition of yeast cell growth of candida albicans; No inhibition; type: functional, organism-based
[4] = test system: Candida albicans; assay: In vitro inhibition of yeast-to-hypha transition in candida albicans; No inhibition; type: functional, organism-based
[5] = test system: Candida albicans; assay: In vitro inhibition of yeast cell growth of candida albicans at a concentration of 100 ug/mL; type: functional
[6] = test system: Candida albicans; assay: In vitro inhibition of yeast-to-hypha transition in candida albicans at a concentration of 100 ug/mL; type: functional
How it was run: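 C. albicans ATCC 10231 grown 48 h at 30 °C in YPD, washed twice in sterile water. DMSO stocks diluted in glucose salts (GS) medium, final DMSO below 0.5%. Cells at 10^5 cells/mL in GS with compound, 4 h at 37 °C. Yeast vs hypha (germ tube) percentages counted microscopically on 200 cells from triplicate dishes, relative to 0.5% DMSO control. Highest concentration tested.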

SMILES	IC50 [4] [µg/mL]	IC50 [3] [µg/mL]	also measured
CC(C)=CCC/C(C)=C/CC/C(C)=C/C(N)=O			IC50 [1]: 20.7 µg/mL (≈ 88 µM); IC50 [2]: 26.3 µg/mL (≈ 112 µM)
CC(C)=CCC/C(C)=C/CC/C(C)=C/COC(=O)/C=C(\C)CC/C=C(\C)CCC=C(C)C	> 100	> 100	
CC(C)=CCC/C(C)=C/CC/C(C)=C/C(=O)N1CCOCC1			IC50 [1]: 41 µg/mL (≈ 134 µM); IC50 [2]: 87.5 µg/mL (≈ 286 µM)
CC(C)=CCC/C(C)=C/C(=O)O	> 100		inhibition at 100 µg/mL [5]: 57%
CC(C)=CCC/C(C)=C/CC/C(C)=C\C(=O)O		> 100	inhibition at 100 µg/mL [6]: 18%
CC(C)=CCC/C(C)=C/CC/C(C)=C/C(=O)N(C)C			IC50 [1]: 16.9 µg/mL (≈ 64.3 µM); IC50 [2]: 43.7 µg/mL (≈ 166 µM)
CC(C)=CCC/C(C)=C/CC/C(C)=C/C(=O)OC/C=C(\C)CCC=C(C)C	> 100	> 100	
CC(C)=CCC/C(C)=C/CC/C(C)=C/C(=O)OC/C=C/c1ccccc1	> 100	> 100	
CC(C)=CCC/C(C)=C/CC/C(C)=C/C(=O)O		> 100	IC50 [1]: 4.56 µg/mL (≈ 19.3 µM)
CC(C)=CCC/C(C)=C/CC/C(C)=C/C(=O)OCc1ccccc1	> 100	> 100	
CC(C)=CCC/C(C)=C/CC/C(C)=C/CO [FARNESOL]			IC50 [1]: 2.82 µg/mL (≈ 12.7 µM); inhibition at 100 µg/mL [5]: 35%
CC(C)=CCC/C(C)=C/CC/C(C)=C/CC/C(C)=C/C(=O)O [GERANYLGERANOIC ACID]	> 100	> 100	

More lines, main results first:

IC50 [4] [µg/mL]	SMILES	IC50 [3] [µg/mL]	also measured
> 100	C=CCOC(=O)/C=C(\C)CC/C=C(\C)CCC=C(C)C	> 100	
> 100	COC(=O)/C=C(\C)CC/C=C(\C)CCC=C(C)C	> 100	
> 100	C=CCNC(=O)/C=C(\C)CC/C=C(\C)CCC=C(C)C	> 100	
> 100	CC(C)=CCC/C(C)=C/CC/C(C)=C/C(=O)OCC=C(C)C	> 100	
> 100	CNC(=O)/C=C(\C)CC/C=C(\C)CCC=C(C)C	> 100	
